Test results from ChEMBL document CHEMBL1150274 (Bioorg Med Chem, 2008).
The source made the active and inactive calls. The rule behind the calls is not given here.

Assays:
[1] = biological target: Delta-type opioid receptor (Homo sapiens, UniProt P41143); test: Displacement of [3H]naltrindole from human delta opioid receptor expressed in CHO cells; assay type: cell-based
[2] = biological target: T1, Kappa-type opioid receptor (Homo sapiens, UniProt P41145); test: Displacement of [3H]U69,593 from human kappa opioid receptor expressed in CHO cells; assay type: cell-based
T1 sequence (P41145 whole entry): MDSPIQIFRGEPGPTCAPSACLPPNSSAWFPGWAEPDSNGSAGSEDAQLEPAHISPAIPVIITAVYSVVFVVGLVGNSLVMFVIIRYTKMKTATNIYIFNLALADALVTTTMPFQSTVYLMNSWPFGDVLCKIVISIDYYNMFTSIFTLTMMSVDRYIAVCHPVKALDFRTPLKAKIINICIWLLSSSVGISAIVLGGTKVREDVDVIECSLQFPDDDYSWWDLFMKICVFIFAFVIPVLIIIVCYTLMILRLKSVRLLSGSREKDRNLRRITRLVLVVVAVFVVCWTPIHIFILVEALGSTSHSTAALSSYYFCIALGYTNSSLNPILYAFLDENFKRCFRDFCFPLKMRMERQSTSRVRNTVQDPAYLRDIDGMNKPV

Mu-type opioid receptor [3] = biological target: T2, Mu-type opioid receptor (Homo sapiens, UniProt P35372); test: Displacement of [3H]DAMGO from human mu opioid receptor expressed in CHO cells; assay type: cell-based
T2 sequence (P35372 whole entry): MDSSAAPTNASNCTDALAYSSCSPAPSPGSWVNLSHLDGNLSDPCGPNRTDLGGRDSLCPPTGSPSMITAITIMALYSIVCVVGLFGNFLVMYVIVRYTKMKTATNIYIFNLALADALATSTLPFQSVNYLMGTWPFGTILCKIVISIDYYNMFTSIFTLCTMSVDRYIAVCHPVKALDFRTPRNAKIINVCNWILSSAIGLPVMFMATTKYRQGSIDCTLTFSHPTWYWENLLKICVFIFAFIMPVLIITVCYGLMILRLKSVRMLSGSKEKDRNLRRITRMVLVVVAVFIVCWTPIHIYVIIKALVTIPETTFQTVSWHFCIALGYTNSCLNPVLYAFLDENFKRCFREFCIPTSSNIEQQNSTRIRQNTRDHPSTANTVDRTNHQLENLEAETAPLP

Mu-type opioid receptor [4] = biological target: T2, Mu-type opioid receptor; test: Antagonist activity at human mu opioid receptor expressed in CHO cells assessed as inhibition of DAMGO-stimulated [35S]GTPgammaS binding; assay type: functional, cell-based
[5] = biological target: T1, Kappa-type opioid receptor; test: Activity at human kappa opioid receptor expressed in CHO cells assessed as stimulation of [35S]GTPgammaS binding relative to basal level; assay type: functional, cell-based
How it was run: (§1)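 Twelve compound concentrations were incubated with CHO membranes (κ 15 μg, μ 7.5 μg) and 0.080 nM [35S]GTPγS for 60 min at 30°C. Nonspecific binding was defined with 10 μM GTPγS. Samples were filtered and counted. Emax was taken with basal set at 0%, with EC50. Mean ± SEM, ≥3 experiments in triplicate.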

[6] = biological target: T1, Kappa-type opioid receptor; test: Antagonist activity at human kappa opioid receptor expressed in CHO cells assessed as inhibition of U50,488-stimulated [35S]GTPgammaS binding; assay type: functional, cell-based
How it was run: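 κ-receptor CHO membranes were incubated with compound in the presence of 100 nM U50,488 in a [35S]GTPγS binding assay.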

Mu-type opioid receptor [7] = biological target: T2, Mu-type opioid receptor; test: Activity at human mu opioid receptor expressed in CHO cells assessed as stimulation of [35S]GTPgammaS binding relative to basal level; assay type: functional, cell-based; how it was run: as §1
[8] = biological target: T1, Kappa-type opioid receptor; test: Activity at human kappa opioid receptor expressed in CHO cells assessed as stimulation of [35S]GTPgammaS binding; assay type: functional, cell-based; how it was run: as §1

Delta-type opioid receptor, sequence (P41143 whole entry): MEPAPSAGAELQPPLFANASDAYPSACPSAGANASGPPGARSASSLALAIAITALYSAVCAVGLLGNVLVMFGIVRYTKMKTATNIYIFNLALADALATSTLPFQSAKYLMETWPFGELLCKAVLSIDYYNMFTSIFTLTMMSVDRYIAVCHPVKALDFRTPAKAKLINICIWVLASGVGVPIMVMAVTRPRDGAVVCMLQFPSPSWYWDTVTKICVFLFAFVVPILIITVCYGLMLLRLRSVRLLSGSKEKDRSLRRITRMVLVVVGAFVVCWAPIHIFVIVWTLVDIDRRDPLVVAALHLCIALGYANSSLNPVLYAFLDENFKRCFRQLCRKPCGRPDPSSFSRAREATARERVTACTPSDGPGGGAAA

`C[C@H]1C2Cc3cc([N+](=O)[O-])c(O)cc3[C@@]1(C)CCN2CC1CC1` (mixture of isomers) showed a Ki [1] greater than 10000 nM, a Ki [2] of 580 nM and a Ki (Mu-type opioid receptor [3]) of 3800 nM.
In the case of `C[C@H]1C2Cc3ccc4c(N)ncnc4c3[C@@]1(C)CCN2CC1CC1` (mixture of isomers), the IC50 (Mu-type opioid receptor [4]) is reported as 28 nM, the Imax (Mu-type opioid receptor [4]) is reported as 88% and the Emax [5] is reported as 6.3%. For the same molecule, the Ki [1] was 120 nM, the Ki [2] was 1 nM and the Ki (Mu-type opioid receptor [3]) was 0.55 nM. It also gave an IC50 [6] of 1300 nM, an Imax [6] of 75% and an Emax (Mu-type opioid receptor [7]) of 0.64%.
In the case of `C[C@H]1C2Cc3cc([N+](=O)[O-])c(C(N)=O)cc3[C@@]1(C)CCN2CC1CC1` (mixture of isomers), the Ki [1] is reported as 730 nM, the Ki [2] is reported as 110 nM and the Ki (Mu-type opioid receptor [3]) is reported as 630 nM.
For `C[C@H]1C2Cc3cc4cc[nH]c(=O)c4cc3[C@@]1(C)CCN2CC1CC1` (mixture of isomers), the EC50 [8] was 60 nM, the IC50 (Mu-type opioid receptor [4]) was 850 nM and the Imax (Mu-type opioid receptor [4]) was 69%. It also gave an Emax [5] of 91%, a Ki [1] of 74 nM and a Ki [2] of 0.74 nM. The Ki (Mu-type opioid receptor [3]) was 5.5 nM, the Activity [6] was “inactive” and the Emax (Mu-type opioid receptor [7]) was 27%.
`C[C@H]1C2Cc3cc4ncnc(N)c4cc3[C@@]1(C)CCN2CC1CC1` (mixture of isomers) gave a Ki [1] greater than 10000 nM, a Ki [2] of 560 nM and a Ki (Mu-type opioid receptor [3]) of 890 nM.
`C[C@H]1C2Cc3ccc4c(NCc5ccccc5)ncnc4c3[C@@]1(C)CCN2CC1CC1` (mixture of isomers) showed a Ki [1] of 1500 nM, a Ki [2] of 240 nM and a Ki (Mu-type opioid receptor [3]) of 44 nM.
`C[C@H]1C2Cc3ccc4c(NCCc5ccc(-c6ccccc6)cc5)ncnc4c3[C@@]1(C)CCN2CC1CC1` (mixture of isomers) gave a Ki [1] of 52 nM, a Ki [2] of 8.6 nM and a Ki (Mu-type opioid receptor [3]) of 6.9 nM.
`C[C@H]1C2Cc3cc4ncnc(NCCc5ccc(-c6ccccc6)cc5)c4cc3[C@@]1(C)CCN2CC1CC1` (mixture of isomers) gave a Ki [1] of 410 nM, a Ki [2] of 140 nM and a Ki (Mu-type opioid receptor [3]) of 28 nM.
Work on `C[C@H]1C2Cc3ccc(O)c([N+](=O)[O-])c3[C@@]1(C)CCN2CC1CC1` (mixture of isomers) yielded a Ki [1] of 1900 nM, a Ki [2] of 3.2 nM and a Ki (Mu-type opioid receptor [3]) of 32 nM.
With `C[C@H]1C2Cc3ccc(C(N)=O)c([N+](=O)[O-])c3[C@@]1(C)CCN2CC1CC1` (mixture of isomers) the Ki [1] was 220 nM, the Ki [2] was 34 nM and the Ki (Mu-type opioid receptor [3]) was 20 nM.
`C[C@H]1C2Cc3ccc(C(N)=O)c(N)c3[C@@]1(C)CCN2CC1CC1` (mixture of isomers) showed an EC50 [8] of 15 nM, an IC50 (Mu-type opioid receptor [4]) of 31 nM and an Imax (Mu-type opioid receptor [4]) of 93%. It also gave an Emax [5] of 38%, a Ki [1] of 35 nM and a Ki [2] of 0.7 nM. For the same molecule, the Ki (Mu-type opioid receptor [3]) was 0.55 nM, the Activity [6] was “inactive” and the Emax (Mu-type opioid receptor [7]) was 4.6%.
For `C[C@H]1C2Cc3cc4ncnc(NCc5ccccc5)c4cc3[C@@]1(C)CCN2CC1CC1` (mixture of isomers), the Ki [1] was 1000 nM, the Ki [2] was 48 nM and the Ki (Mu-type opioid receptor [3]) was 88 nM.
